Only a selection was taken, and hits are over-represented in it overall.
GSK3A inh: blocks human GSK-3 alpha kinase. P49840. ADP-Glo luminescence, 60 min. inhibition, % at 10 µM. hit rate 0.1% among 320,000. AID 2650;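 active means more than half of replicates show inhibition above 20%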;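 further: GST-tagged GSK-3 alpha with peptide substrate and 25 µM ATP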
GSK3B inh: inhibitors of human GSK3beta kinase. GST-GSK3beta kinase, ADP-Glo luminescence, 60 min; stronger effect = lower value. hit rate 0.038% among 300,000. activity score (negative = inhibition), % at 10 µM;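 active means more than half of replicate wells score below -50%, meaning over 50% inhibition versus plate controls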
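Test system: GST-tagged human GSK3beta kinase, cell-free; evaluation: activity score scaled between in-plate DMSO and GW8510 controls; measured by: ADP-Glo luminescence; incubation: 60 min reaction, RT; benchmarks: DMSO and 20 µM GW8510; reagent: peptide substrate plus 25 µM ATP (final); medium: Tris/MgCl2 kinase buffer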
STK33 kinase inh: human STK33 kinase inhibition; Q9BYT3; purified STK33, MBP phosphorylation, ADP-Glo luminescence; inhibition, % at 10 µM; hit rate 0.073% among 320,000;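 active means inhibition at or above 25%, using the most active replicate where run in duplicate; inactive means inhibition below 25%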
Target sequence (Q9BYT3 whole entry, looked up): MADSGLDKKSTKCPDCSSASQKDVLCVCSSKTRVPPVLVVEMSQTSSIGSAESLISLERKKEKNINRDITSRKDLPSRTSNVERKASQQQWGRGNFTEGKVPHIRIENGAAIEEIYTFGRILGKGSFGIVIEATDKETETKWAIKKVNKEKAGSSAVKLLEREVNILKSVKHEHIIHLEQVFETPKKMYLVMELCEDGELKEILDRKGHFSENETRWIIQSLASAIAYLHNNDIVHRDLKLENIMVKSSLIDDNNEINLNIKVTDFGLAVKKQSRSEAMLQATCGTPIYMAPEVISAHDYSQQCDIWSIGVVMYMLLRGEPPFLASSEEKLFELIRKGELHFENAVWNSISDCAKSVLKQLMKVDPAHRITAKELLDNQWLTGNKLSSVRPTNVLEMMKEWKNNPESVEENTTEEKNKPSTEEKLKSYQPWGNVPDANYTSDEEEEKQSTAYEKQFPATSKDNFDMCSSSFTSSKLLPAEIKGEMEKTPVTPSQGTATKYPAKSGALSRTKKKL
DYRK1A inh: inhibitors of rat Dyrk1A kinase | Q63470 | ADP-Glo luminescence, NFATc1 peptide | inhibition, % at 12.5 µM | hit rate 0.43% among 310,000 | AID 504441; in the data active means inhibition above about 50%
ADP-Glo artifact: interferes with ADP-Glo luciferase readout without Dyrk1A | 1,300 tested, under 10 active | ADP-Glo luciferase artifact assay, no Dyrk1A, luminescence | shares compounds with DYRK1A inh | AID 588348 | AC50, µM (series often up to 12 µM);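 active means fitted half-maximal dose AC50 no more than ten times the top valid tested dose, with luminescence dropping as dose rises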
Of the large screens only hits and unclear results are named; the others gave an inactive call (follow-up assays come after a bar, where shown).

COc1ccc2[nH]c3c(c2c1)CCNC3=O	DYRK1A inh 65 | ADP-Glo artifact inactive
COCCCNC1=C(Cl)C(=O)c2ccccc2C1=O	none (no result: DYRK1A inh)
CN(C)S(=O)(=O)c1ccc(Cl)c(C(=O)Nc2cccc3ncccc23)c1	DYRK1A inh 85 (no result: GSK3B inh) | ADP-Glo artifact inactive
COc1cc(O)cc2cc3c(c(O)c12)C(=O)CC(C)(O)O3 (configuration not stated)	DYRK1A inh 108 (no result: GSK3B inh) | ADP-Glo artifact inactive
COc1ccc(NC(=O)c2ccco2)cc1NC(=O)c1cccc(F)c1	none (no result: GSK3A inh, STK33 kinase inh)
O=C(Nc1cccc2ncccc12)c1cc([N+](=O)[O-])ccc1Cl	none
COc1ccc(/C=C/C(=O)C2(O)CCCCC2)cc1OC	none (no result: DYRK1A inh)
CC(=O)c1cccc(NC(=O)Nc2ccc3c(c2)N(C)C(=O)CS3)c1	DYRK1A inh 50 | ADP-Glo artifact inactive
COc1ccc(/C=C2\SC(=S)N(C(C)C(=O)NC3C=CS(=O)(=O)C3)C2=O)cc1 (configuration not stated)	DYRK1A inh 77 | ADP-Glo artifact inactive
COC(=O)c1nccc2c1[nH]c1ccccc12	DYRK1A inh 66 | ADP-Glo artifact inactive
CC(=O)Nc1ccc(CCCCc2ccc(NC(C)=O)cc2)cc1	none (no result: GSK3A inh, GSK3B inh, STK33 kinase inh)
Cc1cccc(NC(=O)C2NC(=O)CC2c2ccccc2)c1C (configuration not stated)	DYRK1A inh 59 (no result: GSK3A inh) | ADP-Glo artifact inactive
O=C1NCCc2c1[nH]c1ccccc21	none
O=C(O)c1ccc(/C=N/Nc2ccc(C(F)(F)F)cn2)cc1	DYRK1A inh 54 (no result: GSK3A inh, STK33 kinase inh) | ADP-Glo artifact inactive
CCCCOc1cccc(C(=O)NC(=S)Nc2ccc(Cl)c(C(=O)O)c2)c1	DYRK1A inh 66 | ADP-Glo artifact inactive
Cc1cccc(NC(=O)COC(=O)c2n[nH]c3ccccc23)c1C	none (no result: GSK3B inh)
COc1ccc(/C=C2\SC(N3CCCCC3)=NC2=O)cc1	DYRK1A inh 67 | ADP-Glo artifact inactive
COc1ccc(C(=O)c2sc(Nc3ccccc3)nc2N)cc1	none
Cc1noc(C)c1S(=O)(=O)N(Cc1ccccc1)C(C)C	none (no result: DYRK1A inh)
COCCCNc1c2c3c(cccc3[nH]c1=O)C(=O)c1ccccc1-2	DYRK1A inh 65 (no result: GSK3B inh) | ADP-Glo artifact inactive
CN1CCc2cc3c(c4c2[C@H]1[C@H](O)c1ccccc1-4)OCO3	DYRK1A inh 82 | ADP-Glo artifact inactive
CC1CCC(C(C)C)C(OC(=O)CSc2n[nH]c(=O)[nH]c2=O)C1 (configuration not stated)	none
O=C(c1ccc2c3n(nc2c1)-c1ccccc1CO3)N1CCOCC1	GSK3A inh 51, STK33 kinase inh 43, DYRK1A inh 59 | ADP-Glo artifact 9µM
Cc1ccc(-n2c3c(cc(C(=O)NCCCN4CCOCC4)c2=O)C(=O)CC(C)(C)C3)cc1	none
CCOC(=O)c1ccc2ncc(C(=O)OCC)c(NCCCN3CCOCC3)c2c1	none
O=C(c1ccc2c3n(nc2c1)-c1ccc(Cl)cc1CO3)N1CCOCC1	none
Nc1nc(Nc2ccccc2)sc1C(=O)c1ccccc1	GSK3A inh 92, GSK3B inh -71, DYRK1A inh 81 | ADP-Glo artifact inactive
COc1ccc2c(c1OC)C(=O)OC2C1c2c(cc3c(c2OC)OCO3)CCN1C (configuration not stated)	none
Cc1cccc(C)c1OCCOC(=O)c1n[nH]c2ccccc12	DYRK1A inh 60 | ADP-Glo artifact inactive
CCN1CCN(c2nc(Nc3cccc(C)c3)nc(N)c2[N+](=O)[O-])CC1	DYRK1A inh 60 | ADP-Glo artifact inactive
COc1cc(CO)cc(Br)c1OCc1cccnc1	DYRK1A inh 51 | ADP-Glo artifact inactive
COc1ccc(NS(=O)(=O)c2cc(NC(=O)/C=C/c3ccccc3OC)ccc2N2CCCCC2)cc1	none
COc1ccc(CNC(=O)COC(=O)c2ccc(F)c(S(=O)(=O)N3CCOCC3)c2)cc1	none (no result: GSK3B inh)
COc1nccc(NCc2ccccc2)c1C#N	none (no result: DYRK1A inh)
CCc1ccc(/C=C2\SC(N3CCCC3)=NC2=O)cc1	none (no result: DYRK1A inh)
O=C1CCCc2c1cc(C(=O)NCCCN1CCOCC1)c(=O)n2-c1ccc(Cl)cc1	DYRK1A inh 58 | ADP-Glo artifact inactive
COc1ccc(C(=O)c2sc(Nc3ccccc3F)nc2N)cc1	GSK3A inh 56, DYRK1A inh 61 | ADP-Glo artifact inactive
O=C(Nc1cccc2ncccc12)c1ccco1	none
CCOC(=O)c1ccc2ncc(C(=O)OCC)c(Nc3ccc(N4CCOCC4)cc3)c2c1	DYRK1A inh 65 | ADP-Glo artifact inactive
COc1ccc(C(=O)NC(=S)Nc2ccccc2F)cc1	none
O=C(NC(=S)Nc1ccc(Cl)c(C(=O)O)c1)c1cccc(COc2ccccc2)c1	none
O=C(O)c1ccc(/C=N/Nc2cccc(C(F)(F)F)c2)cc1	none (no result: GSK3A inh, GSK3B inh)

From PubChem
